Only some compounds are listed: those with a hit (about 5.7% of all), similar ones and a draw of the others.
T cruzi inh = T. cruzi replication inhibition. T. cruzi beta-gal in NIH3T3, luminescence, 90 h. inhibition, % (no concentration beside the values). hit rate 1.4% among 300,000. AID 1885;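 active = mean inhibition across valid replicates above about 55%, limit read from the data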;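 also: signal also drops with host cell toxicity which is not excluded here; higher percent means less beta-gal luminescence so fewer parasites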
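Material: NIH/3T3 host cells with β-galactosidase reporter T. cruzi; Input: 5,000 host fibroblasts per well; Medium: DMEM, 2% fetal bovine serum; Compound: 50 nL DMSO compound solution per well; Schedule: 3 h host attachment, then at least 90 h co-culture; Detection: luminescent β-galactosidase signal after 60 min lysis.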
CSC inhib = cancer stem cell inhibition; AID 2717; cancer stem cell-like cells viability, luminescence; inhibition, % at 7.5 µM; hit rate 1.1% among 300,000; in the data active = inhibition above about 75%; tested in HMLE shEcad cells
SKKanGAS inh = blocks kanamycin growth of S. pyogenes SKKanGAS strain. BacTiter-Glo, 6 h. inhibition, % at 7.5 µM. hit rate 1.3% among 300,000. AID 1662;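 active = mean replicate score, as percent of positive control median, at least 50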;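 also: strain carries kanamycin resistance gene driven by streptokinase promoter and grows in 40 µg/ml kanamycin; loss of luminescence reflects streptokinase promoter inhibition or plain growth inhibition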
Calb FLC = affects C. albicans growth with fluconazole | growth inhibition, % (no concentration beside the values) | C. albicans CaCi-2 + fluconazole, Alamar Blue growth, 48 h | AID 1979 | hit rate 0.57% among 300,000;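 active = growth inhibition above about 58% in most replicates, limit read from the data, passing the limit was not always enough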;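 also: all wells also contain fluconazole at 8 µg/ml as a sub-toxic cotreatment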
Mdm2-MdmX inh = disrupts the human Mdm2-MdmX interaction. O15151+Q00987. SaOS-2 split-luciferase Mdm2/MdmX complementation, luminescence. inhibition, % at 8 µM. hit rate 3% among 330,000. AID 485346;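 active = inhibition of at least 50% at 8 µM in the primary screen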
Target sequence (O15151 whole entry, looked up): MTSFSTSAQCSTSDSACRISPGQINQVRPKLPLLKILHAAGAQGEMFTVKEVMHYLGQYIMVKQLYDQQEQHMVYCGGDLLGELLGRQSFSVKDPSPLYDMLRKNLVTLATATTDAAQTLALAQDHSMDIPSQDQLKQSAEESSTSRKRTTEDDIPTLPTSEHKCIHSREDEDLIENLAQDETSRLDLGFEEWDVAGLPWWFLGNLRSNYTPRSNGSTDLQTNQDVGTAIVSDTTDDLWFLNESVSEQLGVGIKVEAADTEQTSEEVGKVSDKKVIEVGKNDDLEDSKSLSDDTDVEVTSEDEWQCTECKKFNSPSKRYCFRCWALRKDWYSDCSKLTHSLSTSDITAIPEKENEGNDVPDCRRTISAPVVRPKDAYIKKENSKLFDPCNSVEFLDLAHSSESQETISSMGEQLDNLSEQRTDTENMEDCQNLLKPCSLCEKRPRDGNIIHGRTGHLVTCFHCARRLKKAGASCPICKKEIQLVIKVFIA
Target sequence (Q00987 whole entry, looked up): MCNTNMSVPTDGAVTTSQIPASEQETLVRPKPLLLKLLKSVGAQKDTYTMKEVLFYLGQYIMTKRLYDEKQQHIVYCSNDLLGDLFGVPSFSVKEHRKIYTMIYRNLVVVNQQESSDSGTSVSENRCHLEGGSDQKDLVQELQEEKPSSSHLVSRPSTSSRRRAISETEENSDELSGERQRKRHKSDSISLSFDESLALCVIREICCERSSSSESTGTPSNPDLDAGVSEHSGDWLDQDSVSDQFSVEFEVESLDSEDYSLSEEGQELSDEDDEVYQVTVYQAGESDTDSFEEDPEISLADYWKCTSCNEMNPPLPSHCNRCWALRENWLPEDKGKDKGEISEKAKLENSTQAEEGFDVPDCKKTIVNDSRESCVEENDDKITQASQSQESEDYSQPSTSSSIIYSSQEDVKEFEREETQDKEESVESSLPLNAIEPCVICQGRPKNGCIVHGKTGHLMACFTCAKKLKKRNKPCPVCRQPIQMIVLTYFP
Beta apoptosis = blocks beta cell apoptosis; hit rate 0.8% among 300,000; INS-1E cytokine-induced death, ATP luminescence, 48 h; percent of positive-control rescue, neutral wells zero; protection from apoptosis, % (no concentration beside the values); AID 435005;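 active = Every replicate reaches about 75%, or at least half do and their mean reaches it too, limit read from the data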;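 also: higher means more ATP so stronger rescue from cytokine killing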
Hits are given with their value; i = inactive; ? = inconclusive; nt = no result shown.

SMILES	T cruzi inh	CSC inhib	SKKanGAS inh	Calb FLC	Mdm2-MdmX inh	Beta apoptosis
COc1ccc(C(=O)NC(=S)NNC(=O)c2ccc(NC(=O)C(C)C)cc2)cc1	i	i	57	i	i	i
CC1=NN(/C(=N\c2nnc(C)s2)Nc2ccc(C(C)(C)C)cc2)[C@H](c2ccc(C)cc2)S1	57	i	58	i	i	i
COc1ccc(CCC(=O)N2CC(C)OC(C)C2)cc1 (stereo not given)	i	i	nt	89.4	i	i
O=C(NCCc1ccccc1)C(=O)NCC1OCCN1S(=O)(=O)c1ccc(F)cc1 (stereo not given)	i	i	i	i	i	i
O=C(Cn1nc(C(=O)O)c2ccccc2c1=O)Nc1cc(S(=O)(=O)N2CCCCC2)ccc1Cl	nt	i	nt	nt	i	i
Cc1ccc(S(=O)(=O)N2CCCCC2c2cccnc2)c(C)c1C (stereo not given)	i	i	i	i	i	97.6
O=c1cnc2ccccc2n1Cc1ccc(Br)cc1	i	i	i	i	i	i
O=C(COc1ccc2c(c1)oc(=O)c1ccccc12)NC(Cc1ccc(Cl)cc1)C(=O)O (stereo not given)	i	i	i	i	i	nt
Cc1cc(C(=O)OCC(=O)Nc2ccccc2C#N)c(C)o1	nt	nt	nt	nt	i	nt
CC(C)CCNC(=O)CNC(=S)N(Cc1ccccc1)Cc1cccnc1	61	i	i	i	i	i
NC(=O)CC12CC3CC(C1)CC(CC(N)=O)(C3)C2	i	i	i	87.5	i	i
Cc1ccc(NC(=O)c2cc(N3C(=O)C=CC3=O)ccc2N2CCOCC2)cc1	59.4	nt	i	i	nt	nt
Cc1ccnc(N2C(=O)c3ccccc3C2=O)c1	i	i	i	i	i	i
CCc1ccc(OCC(=O)NNC(=S)NC(=O)C2CC2)c(Br)c1	nt	i	nt	107	i	i
CC(C)(C)OC(=O)C[C@@H]1C/C=C\C[C@@H](CC(=O)N[C@@H](CO)Cc2ccccc2)C(=O)N2CCC[C@@H]2COC1=O	nt	i	nt	nt	i	i
Cc1ccc(S(=O)(=O)N2c3ccccc3OCC2C(C)(C)C)cc1 (stereo not given)	i	i	58.4	i	i	nt
NS(=O)(=O)c1cccc(NC(=S)NCc2ccc3c(c2)OCO3)c1	nt	i	nt	115.9	i	i
O=C(Nc1ccncc1)c1ccc(Cl)c(Cl)c1	61.8	i	i	i	i	i
CN1CCN(C(=O)CCN2C(=O)/C(=C/c3cccc(Br)c3)SC2=S)CC1	i	i	i	i	i	i
N#C/C(=C(/O)c1ccco1)c1nc2ccccc2[nH]1	i	i	i	78.9	i	i
COc1ccc(-c2nn(-c3ccccc3)cc2CNC(=O)c2cccc([N+](=O)[O-])c2)cc1	66	i	i	i	i	i
Cc1ccc(CCNC(=O)c2cc(-c3ccncc3)nc3ccccc23)cc1	i	nt	i	i	i	i
CCCCNC(=O)c1c(O)c2cccc3c2n(c1=O)CCC3	i	i	i	i	i	i
Cc1nnc(NC(=O)C(C)Sc2nnc(-c3ccco3)n2C(C)C)s1 (stereo not given)	i	i	i	i	i	i
COc1ccc(-c2nnc(NC(=O)c3ccc(S(=O)(=O)N4CCc5ccccc5C4)cc3)o2)cc1	73	nt	94	97	i	i
SMILES	T cruzi inh	CSC inhib	SKKanGAS inh	Calb FLC	Mdm2-MdmX inh	Beta apoptosis
O=C(CN1C(=O)COc2ccc(Cl)cc21)NCC1CCCO1 (stereo not given)	i	i	i	i	i	i
CCOC(=O)C1(Cc2cccc(OC)c2)CCCN(Cc2c(C)nn(C(C)C)c2C)C1 (stereo not given)	64	i	i	i	i	i
CC(NC(=O)/C(C#N)=C/c1ccco1)c1ccccc1 (stereo not given)	i	i	i	i	i	i
COc1ccc(Cc2noc(CN3CCC(c4ccncc4)CC3)n2)cc1OC	i	i	i	i	i	i
CCCC(=O)OC(C(=O)Nc1cc(C(F)(F)F)ccc1Cl)c1ccccc1 (stereo not given)	i	i	i	i	i	i
CC(C)[C@H](N[C@@H](C)c1ccccc1)c1c(O)ccc2ccccc12	i	i	i	i	i	i
COC(=O)NC(=S)Nc1ccc(Oc2ccc(Cl)cc2Cl)c(Cl)c1	61.6	nt	i	i	i	i
COCC(=O)Nc1nc2n(n1)C(c1ccccc1Cl)CC(c1ccc(OC)cc1)N2 (stereo not given)	i	i	i	110.5	i	i
Cc1ccc(Cl)cc1N(CC(=O)NC1CCCC1)C(=O)c1csnn1	i	i	i	i	i	i
O=Cc1ccc(Cl)c(Cl)c1	nt	i	nt	nt	i	i
Cc1ccccc1C1c2[nH]c3ccccc3c2C[C@H]2C(=O)N(C3CCN(Cc4ccccc4)CC3)CC(=O)N12 (stereo not given in full)	60.6	i	i	i	i	i
Nc1c(S(=O)(=O)c2ccccc2)c2nc3ccccc3nc2n1CCN1CCOCC1	i	i	i	88.3	i	i
CCN(c1ccccc1)S(=O)(=O)c1cc(C(=O)Nc2ccc(Br)cc2)ccc1F	56.8	i	i	i	i	i
C/C(=N\NC(=O)c1ccc(C)cc1)c1c(C)[nH]n(-c2ccccc2)c1=O	i	i	56	i	i	91
Cc1ccc(S(=O)(=O)O/N=C2\CCCc3ccccc32)cc1	i	i	i	i	i	i
O=C(NC(=S)N1CCCCC1c1cccnc1)c1ccc(F)cc1 (stereo not given)	i	i	99	i	i	i
O=C(NNC(=O)c1cc(-c2ccncc2)nc2ccccc12)c1ccccc1O	i	i	i	85.5	i	i
C/C(O)=C(\C#N)c1nc2ccccc2[nH]1	i	i	i	i	i	i
O=C(NCc1cn(-c2ccccc2)nc1-c1ccccc1)c1cc([N+](=O)[O-])cc([N+](=O)[O-])c1	62	i	i	i	i	i
CCc1ccc(-c2cc(C(F)(F)F)n3nc(C(=O)Nc4c(C)nn(Cc5ccccc5C)c4C)cc3n2)s1	59.5	nt	i	i	i	i
Cc1ccc(NC(=O)c2cc(NC(=O)c3ccco3)ccc2N2CCOCC2)cc1	i	i	i	i	i	i
CN1CCN(c2ccc(CNS(=O)(=O)Cc3cccc(C(F)(F)F)c3)cc2)CC1	i	i	i	i	i	86.5
CN(C)CCCNS(=O)(=O)c1ccc(NC2CCCCCC2)c([N+](=O)[O-])c1	i	i	i	i	i	85
O=C(CSc1ncnc2nc[nH]c12)Nc1nnc(SCc2ccc(Cl)c(Cl)c2)s1	i	93	i	?	i	i
COC(=O)c1c(C)[nH]c(C(=O)C(C)OC(=O)c2c(C)noc2C)c1C (stereo not given)	nt	nt	nt	nt	i	i
SMILES	T cruzi inh	CSC inhib	SKKanGAS inh	Calb FLC	Mdm2-MdmX inh	Beta apoptosis
COc1ccc(C2(c3ccc(OC)cc3)NC(=O)N(CC(=O)NCC(C)c3ccccc3)C2=O)cc1 (stereo not given)	nt	i	nt	nt	i	i
O=C(Nc1nc2cc3c(cc2s1)OCCO3)c1ccc([N+](=O)[O-])o1	59.1	i	?	i	i	i
COc1ccccc1C(=O)OC(C)CN1CCN(C)CC1 (stereo not given)	i	i	i	i	i	nt
O=C1c2ccccc2C(=O)c2c1cccc2N1CCCC1	i	i	i	80.3	nt	i
CCN(C(=O)COC(=O)c1ccc([N+](=O)[O-])o1)C1CCCCC1	nt	i	nt	nt	i	i
O=C(/C=C/c1ccc2c(c1)OCO2)NCCSCc1ccc(Cl)cc1	i	93	i	i	i	i
Cc1ccccc1C(=O)N1CCC(C(=O)NCCc2ccc(S(N)(=O)=O)cc2)CC1	i	i	i	i	i	i
Nc1ccccc1C#Cc1ccc([N+](=O)[O-])cc1	i	i	i	i	i	i
